The values that follow come from ChEMBL document CHEMBL1156088, “Synthesis and biological activity of novel oxazolidinones” (2009).

≈ marks a conversion by molar mass, not a printed value.

For orientation: MIC means the smallest concentration in the dilution series that meets the test's criterion for growth inhibition. A high value points to weaker potency.

Holding throughout (format): functional
Experiment [1] has as its system Staphylococcus aureus. Description: Antibacterial activity against methicillin-resistant Staphylococcus aureus 33 by NCCLS method. A digest of the protocol:
(§1)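 In vitro MIC determined by the NCCLS method against a panel of gram-positive bacteria. Ranbezolid and linezolid were run alongside as reference standards.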

Experiment [2] has as its system Staphylococcus aureus. Description: Antibacterial activity against Staphylococcus aureus 15187 by NCCLS method. A digest of the protocol: (§2)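 In vitro MIC determination by the NCCLS method against a panel of gram-positive bacteria. Two oxazolidinone reference standards were tested alongside.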
Experiment [3] concerns Enterococcus faecalis. As to the kind of experiment: Antibacterial activity against Enterococcus faecalis ATCC 29212 by NCCLS method. In outline: as §2
Experiment [4] has as its system Staphylococcus aureus. As to the kind of experiment: Antibacterial activity against methicillin-resistant Staphylococcus aureus 562 by NCCLS method. In outline: as §1
Experiment [5] has as its system Streptococcus pneumoniae. Description: Antibacterial activity against Streptococcus pneumoniae ATCC 6303 by NCCLS method. In outline: as §2
Experiment [6] relates to Staphylococcus aureus. Description: Antibacterial activity against Staphylococcus aureus ATCC 25923 by NCCLS method. A digest of the protocol:
as §2

Experiment [7] relates to Streptococcus pyogenes. Description: Antibacterial activity against Streptococcus pyogenes ATCC 19615 by NCCLS method. In outline: as §2
The subject of experiment [8] is Enterococcus faecium. Description: Antibacterial activity against vancomycin-resistant Enterococcus faecium 6A by NCCLS method. In outline: as §1

Regarding `O=C(NC[C@H]1CN(c2ccc(N3CCN(Cc4ccc([N+](=O)[O-])o4)CC3)c(F)c2)C(=O)O1)c1cc2ccccc2o1`, the MIC in experiment [1], in experiment [2], in experiment [3], in experiment [4], in experiment [5] and in experiment [6] was > 16 µg/mL in each case. In addition, the MIC in experiment [7] and in experiment [8] was > 16 µg/mL throughout.
On to `CC(Cl)C(=O)NC[C@H]1CN(c2ccc(N3CCN(Cc4ccc([N+](=O)[O-])o4)CC3)c(F)c2)C(=O)O1` (some centres not stated), for which the MIC in experiment [1], in experiment [2], in experiment [3], in experiment [4], in experiment [5] and in experiment [6] was > 16 µg/mL each time. For the same molecule, the MIC in experiment [7] and in experiment [8] was > 16 µg/mL each time.
As for `O=CNC[C@H]1CN(c2ccc(N3CCN(Cc4ccc([N+](=O)[O-])o4)CC3)c(F)c2)C(=O)O1`, the MIC in experiment [1] turned out to be 2 µg/mL (≈ 4.47 µM); in experiment [2] it was 2 µg/mL (≈ 4.47 µM); in experiment [3], 2 µg/mL (≈ 4.47 µM); in experiment [4], 2 µg/mL (≈ 4.47 µM); in experiment [5], 1 µg/mL (≈ 2.24 µM); in experiment [6], 4 µg/mL (≈ 8.94 µM). The MIC in experiment [7] amounted to 0.5 µg/mL (≈ 1.12 µM); in experiment [8], 4 µg/mL (≈ 8.94 µM).
`COC(=O)NC[C@H]1CN(c2ccc(N3CCN(Cc4ccc([N+](=O)[O-])o4)CC3)c(F)c2)C(=O)O1`: the MIC in experiment [1] is 8 µg/mL (≈ 16.8 µM); in experiment [2], 8 µg/mL (≈ 16.8 µM); in experiment [3], 8 µg/mL (≈ 16.8 µM); in experiment [4], 2 µg/mL (≈ 4.19 µM); in experiment [5] it was 1 µg/mL (≈ 2.09 µM); in experiment [6], 8 µg/mL (≈ 16.8 µM). Besides, the MIC amounted to 1 µg/mL (≈ 2.09 µM) in experiment [7] and 8 µg/mL (≈ 16.8 µM) in experiment [8].
